# The list is not random: actives were taken first. Their share in the collection is about 3.4%.
# MIN6 prolif: MIN6 beta-cell proliferation induction; MIN6 cells proliferation, ATPlite luminescence, 48 h; cells starved in 0.2% serum; 100% = growth in 10% serum; proliferation, % at 10 µM; 330,000 compounds, 0.29% hits;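 active means compounds whose signal lies at least 3.5 SD above the mean of all wells on their plate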;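 further: 0% = DMSO-treated cells in low-serum medium and 100% = 10% serum control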
# TMEM16A inh: mouse TMEM16A channel inhibition, primary screen | Q8BHY3 | HEK293 TMEM16A/YFP iodide influx fluorescence, ionomycin | normalized B-score (activity score, 25-100; higher = stronger inhibition) at 10 µM | 310,000 compounds, 1.2% hits | AID 588511;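 active means ratio plate-corrected score three or more library SD toward inhibition, starting fluorescence score within five deviations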;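 further: score derived from kinetic fluorescence span divided by baseline fluorescence per well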
# MC4R ag barr: activates human MC4R beta-arrestin recruitment; 360,000 compounds, 0.98% hits; U2OS MC4R beta-arrestin complementation, luminescence; percent of melanotan II response, DMSO zero; P32245; AID 540308; activation, % at 8.9 µM;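 active means activation above a per-plate cutoff, the mean activation of sample wells on that plate plus 3 SD, cut at about 8% in these data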
# TMEM16A act: activates or potentiates the mouse TMEM16A chloride channel; HEK293 TMEM16A/YFP-H148Q/I152L, iodide quench fluorescence; stronger effect = lower value; B-score at 10 µM; 340,000 compounds, 0.3% hits; AID 623877;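 active means fluorescence-ratio B-score plate-corrected deviation score at least 3 library SD below zero, with starting fluorescence score within 5 deviations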;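 further: channel opened by trigger with iodide after compound preincubation; score built on the fluorescence ratio of max minus min over baseline; more negative score means more quench and so TMEM16A activation or potentiation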
# MC4R antagonist: antagonists of human melanocortin 4 receptor (MC4R) | inhibition, % at 6.5 µM | MC4R-expressing cells, MTII-stimulated cAMP, LANCE TR-FRET | P32245 | 360,000 compounds, 0.48% hits;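 active means inhibition above its plate's cutoff, the mean of tested wells on that plate plus 3 SD, cut at about 29% in these data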;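 further: 0% = Melanotan II alone and 100% = Melanotan II plus saturating MCL0020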
#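 Test system: U2OS cells stably expressing human melanocortin 4 receptor (MC4R); also added: Melanotan II challenge; compound: 6.5 µM single dose; timing: 30-min compound preincubation, 1-h Melanotan II challenge, 1-h detection, room temperature; signal: Eu-cAMP/anti-cAMP TR-FRET, emission 671 nm; repeats: one well per compound, no replicates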
# HTR2A ag: mouse HTR2A agonism via beta-arrestin recruitment; CHO-K1 mHTR2A beta-arrestin complementation, luminescence; percent of 30 µM serotonin response; P35363; activation, % at 7.6 µM; 360,000 compounds, 0.66% hits;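 active means activation above a run cutoff, the mean activation of all tested compounds plus 3 SD, cut at about 14% in these data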;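 further: 0% = plate median of compound wells and 100% = 30 µM serotonin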
# Target sequence (P35363 whole entry, looked up): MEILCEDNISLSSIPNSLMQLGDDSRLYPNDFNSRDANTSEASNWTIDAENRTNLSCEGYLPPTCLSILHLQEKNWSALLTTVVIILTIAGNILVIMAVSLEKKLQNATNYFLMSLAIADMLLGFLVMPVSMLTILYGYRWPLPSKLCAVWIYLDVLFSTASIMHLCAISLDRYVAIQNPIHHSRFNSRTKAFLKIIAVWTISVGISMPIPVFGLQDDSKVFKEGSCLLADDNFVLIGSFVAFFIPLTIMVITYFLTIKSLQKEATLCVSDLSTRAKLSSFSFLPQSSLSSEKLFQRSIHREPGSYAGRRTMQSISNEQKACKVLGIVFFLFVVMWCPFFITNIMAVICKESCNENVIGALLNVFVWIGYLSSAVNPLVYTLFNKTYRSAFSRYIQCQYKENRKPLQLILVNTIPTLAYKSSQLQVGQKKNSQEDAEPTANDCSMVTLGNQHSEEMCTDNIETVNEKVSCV
# cAMP nonselect: nonselective cAMP signaling inhibitor, MC4R antagonist counter-screen; shares compounds with MC4R antagonist; parental U2OS, forskolin cAMP, LANCE TR-FRET; inhibition, % at 6.5 µM; 1,600 compounds, 26% hits;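 active means mean inhibition over triplicates above the low-control well mean plus 3 SD, set per campaign, cut at about 13% in these data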;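 further: signal is single emission at 671 nm which falls as cellular cAMP rises; 0% = forskolin-stimulated wells and 100% = buffer without forskolin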
# MC4R antag conf: human MC4R cAMP antagonism confirmation. inhibition, % at 6.5 µM. AID 602195. shares compounds with MC4R antagonist. MC4R-expressing cells, MTII-stimulated cAMP, TR-FRET. 1,600 compounds, 27% hits; in the data active means inhibition above about 29%;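 further: 0% = agonist stimulated wells alone and 100% = agonist stimulated wells plus saturating reference antagonist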
# An asterisk follows results filed as active; i = inactive; . = not tested or not shown; + = active, no number.
SMILES,MIN6 prolif,TMEM16A inh,MC4R ag barr,TMEM16A act,MC4R antagonist,HTR2A ag,cAMP nonselect,MC4R antag conf
Cc1n[nH]c(C)c1NC(=O)CSc1nnnn1-c1cccc(F)c1,2,.,-1,i,10,4,.,.
OCCNCC(O)Cn1c2ccccc2c2ccccc21 (centres undefined),-3,i,-3,i,-1,-1,.,.
Cc1c2ccccc2nc2c(F)c(NCCO)c(F)c(F)c12,-4,i,-1,i,-17,-1,.,.
C=CCc1cccc2cc(C(=O)O)c(=O)oc12,-1,i,-1,i,10,-3,.,.
S=C(Nc1ccccc1Cl)Nc1ccc(Cl)cc1Cl,-5,i,-3,i,-5,0,.,.
S=C(NCCc1ccccc1)Nc1ccc(Cl)cc1,-5,i,0,i,10,0,.,.
O=C(O)c1ccc(OCc2cn3ccccc3n2)cc1,0,i,1,i,3,9,.,.
CCC(=O)N(CC(=O)Nc1sc(C)c(C)c1C(N)=O)C1CCCC1,0,i,-1,i,29*,7,-3,-17
COc1cccc(/C=C2/CCC(CN(C)C)C2=O)c1 (centres undefined),.,.,-1,i,28,5,.,.
NS(=O)(=O)c1ccc(CNC(=O)c2cc(-c3ccccn3)nc3ccc(Cl)cc23)cc1,0,i,-2,i,30*,-3,12,13
COc1ccccc1-c1nc(C#N)c(N2CCN(Cc3ccccc3)CC2)o1,-1,i,0,i,3,-4,.,.
COc1cc(/C=N/Nc2nc(Nc3ccc(C)cc3)nc(-n3nc(C)cc3C)n2)cc(OC)c1OC,-1,i,4,i,29*,9,7,30*
Cc1cccc(N2CC(C(=O)Nc3ccc(S(=O)(=O)N4CCOCC4)cc3)CC2=O)c1 (centres undefined),-3,i,2,i,30*,-4,1,5
COc1ccc(-c2cc(C(=O)N(C)CC(=O)Nc3cccc(F)c3)c3ccccc3n2)cc1OC,.,.,-1,.,30*,7,1,1
COC(=O)c1ccc(C2c3[nH]c4ccccc4c3C[C@H]3C(=O)N(C4CCN(Cc5ccccc5)CC4)CC(=O)N23)cc1 (some centres undefined),-6,i,-1,i,37*,1,6,22
CC(=O)Nc1cccc(OC(=O)COc2ccc(Br)cc2)c1,-2,i,2,i,29*,-2,-1,4
C=C1C(=O)C23C(O)C1CCC2C12CCCC(C)(COC(C)=O)C1C(O)C3(O)OC2 (centres undefined),.,.,-2,i,31*,-9,8,-13
O=C(COC(=O)c1ccc[nH]c1=O)NC1CCCCCC1,-3,i,-2,i,7,7,.,.
Cc1cccc(NC(=O)C2=C(O)c3ccccc3N(C)S2(=O)=O)c1,0,i,1,i,-1,5,.,.
CCCOc1ccc(C(=O)c2ccccc2C(=O)OC2CCOC2=O)cc1OCCC (centres undefined),-2,.,-1,i,30*,4,12,25
COC(=O)c1cc(C(=O)NCc2ccccc2)c(=O)[nH]c1C,-2,i,0,i,30*,3,3,7
NC(=S)Nc1cccc(F)c1,1,i,1,i,29*,5,-3,-4
CCOC(=O)c1c(NC(=O)C2c3ccccc3Oc3ccccc32)sc(C(N)=O)c1C,-3,i,4,i,32*,-3,6,22
COc1ccccc1C(=O)NCCC(=O)N1CCN(c2cccc(C(F)(F)F)c2)CC1,-2,i,3,i,19,-2,.,.
OC[C@@H]1CN(Cc2cccs2)C[C@H](n2cnc3c(NCc4ccc(F)cc4)ncnc32)O1,.,.,-1,.,3,-6,.,.
SMILES,MIN6 prolif,TMEM16A inh,MC4R ag barr,TMEM16A act,MC4R antagonist,HTR2A ag,cAMP nonselect,MC4R antag conf
O=C(COC(=O)c1ccccc1C(=O)c1ccc(Cl)c([N+](=O)[O-])c1)NC1CC1,-6,i,0,i,29*,-6,21*,-14
O=C(CC(=O)c1ccccc1)Nc1ccccc1C(F)(F)F,-3,i,-1,i,2,-1,.,.
Cc1cc2nccc(-c3ccc(F)cc3)n2n1,2,i,1,i,16,3,.,.
O=C(O)C(Cc1c[nH]c2ccccc12)NS(=O)(=O)c1cccc(Cl)c1Cl (centres undefined),1,i,1,i,29*,0,2,2
COC(=O)COc1ccc(NC(=O)Cn2nc(-c3ccccc3)c3ccccc3c2=O)cc1,-8,i,0,i,29*,11,19*,38*
O=C(O)C(O)c1ccccc1 (centres undefined),-1,i,-1,i,8,1,.,.
COc1ccccc1NS(=O)(=O)c1cccc(NC(=O)Nc2ccccc2)c1,-5,i,0,i,8,0,.,.
Cc1ccc(Sc2ccc(NC(=O)c3ccc(S(C)(=O)=O)cc3Cl)cc2)cc1,-3,i,7,i,108*,4,125*,+
COc1ccc(CC(=O)Nc2cc3oc4ccccc4c3cc2OC)cc1,-5,i,-1,i,29*,1,0,0
COc1cc(C(=S)N2CCOCC2)ccc1OC(=O)c1ccc([N+](=O)[O-])cc1[N+](=O)[O-],-1,i,-1,i,37*,4,6,28
O=C(NNC(=O)c1cccc2ccccc12)c1ccc(Br)cc1,.,.,-1,i,0,1,.,.
